Reference: article PMC3378255 (ACS chemical neuroscience, 2012)
Like-named read-outs stand apart in the source and are kept apart here.

Columns and labels:
KOR = KOR (Homo sapiens, UniProt P41145); test: PDSP radioligand binding assay, KOR
[1] = tested on: 44 GPCR and other molecular targets; test: PDSP binding assay panel of 44 GPCR and other molecular targets
How it was run: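 The Psychoactive Drug Screening Program ran radioligand binding assays across 44 GPCR and other targets. Test compounds were first screened at a single 10 μM concentration. Those showing significant activity then went to Ki determination.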

[2] = Plasma protein binding, human; format: in vitro ADME; settings: for bound to both human and mouse plasma: human and mouse plasma together; for plasma protein binding (% Bound): human
[3] = Plasma protein binding, mouse; format: in vitro ADME
[4] = tested on: Fa2N-4 immortalized human hepatocytes; test: Hepatic toxicity; format: cell-based; settings: in words
[5] = mouse, microsomes, 1 h

Sequence of KOR (P41145 whole entry): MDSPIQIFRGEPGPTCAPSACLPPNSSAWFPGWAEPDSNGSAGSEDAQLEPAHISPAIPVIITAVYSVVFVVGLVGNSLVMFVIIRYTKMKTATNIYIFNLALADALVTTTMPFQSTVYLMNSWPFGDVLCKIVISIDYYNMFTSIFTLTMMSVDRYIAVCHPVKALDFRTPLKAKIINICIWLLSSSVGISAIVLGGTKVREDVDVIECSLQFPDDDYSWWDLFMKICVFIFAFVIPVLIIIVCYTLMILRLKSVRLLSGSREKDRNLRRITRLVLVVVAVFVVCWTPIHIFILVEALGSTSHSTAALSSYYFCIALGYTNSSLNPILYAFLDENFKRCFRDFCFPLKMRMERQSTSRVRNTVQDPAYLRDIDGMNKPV

SMILES	Ki (KOR) [nM]	affinity across the PDSP assay panel ([1]; in words, concentrations up to 10,000 nM)	bound to both human and mouse plasma [2]	plasma protein binding (% Bound) ([2]; 1µM)	plasma protein binding (% Bound) ([2]; 10µM)	plasma protein binding (% Bound) ([3]; 1µM)	plasma protein binding (% Bound) ([3]; 10µM)	toxicity toward human hepatocytes [4]	Ki ([1]; read-out: Ki values for 11 non-opioid targets, weak binding affinity, PDSP panel) [nM]	PAMPA Pe	PAMPA Pe (pH 7.4) [cm/s]	hepatic microsome stability [5] [% remaining]
O=C(c1ccccn1)N(Cc1cccs1)C1(C(=O)NC2CCCCC2)CCCCC1 [1{1}, N-(1-(Cyclohexylcarbamoyl)cyclohexyl)-N-(thiophen-2-ylmethyl)picolinamide]	0.6	affinity only for the opioid receptors	90–99%	99.59	99.07	94.05	90.70	significant toxicity	–	–	–	–
Clc1ccc(CSc2nnc(-c3ccccn3)n2Cc2ccco2)cc1Cl [2{8}]	–	–	90–99%	99.75	99.80	99.80	99.64	–	1000 to 10000	–	–	–
Cc1ccc(S(=O)(=O)NCc2ccc(C(=O)NCCN(Cc3ccccc3)C(C)C)cc2)cc1 [3{1}, N-(2-(Benzyl(isopropyl)amino)ethyl)-4-((4-methylphenylsulfonamido)methyl)benzamide]	–	–	90–99%	99.67	99.73	98.90	98.92	–	–	1710–1940 ×10^−6 cm/s	–	–
COc1ccc(N2CCN(CCCNC(=O)Cn3c(=O)c4cccn4c4c(C)ccnc43)CC2)cc1 [4{13}, N-(3-(4-(4-Methoxyphenyl)piperazin-1-yl)propyl)-2-(1-methyl-6-oxopyrido[2,3-e]pyrrolo[1,2-a]pyrazin-5(6H)-yl)acetamide]	–	–	80–94%	93.96	88.54	88.46	80.07	–	–	2.7e-05 cm/s	0.000757	7.3
